Test results as given in ChEMBL document CHEMBL1811862, “Ieodomycins A-D, antimicrobial fatty acids from a marine Bacillus sp” (2011).
Converted amounts (≈) assume the structure as drawn.

Assays:
Type in all cases: functional
Escherichia coli = test: Antimicrobial activity against Escherichia coli KCTC 1923 after 24 hrs by broth dilution method; conditions: KCTC 1923, 24 h
Summary of the method: (§1)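 Twofold serial dilutions in nutrient broth (0.5–512.0 μg/mL) in microtiter plates. An overnight culture was adjusted to 1.5 × 10⁸ cfu/mL against the 0.5 McFarland standard and added to each dilution. Plates were incubated 24 h at 37 °C. MIC was the lowest concentration giving no visible growth (turbidity).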

Saccharomyces cerevisiae = test: Antimicrobial activity against Saccharomyces cerevisiae KCTC 7913 after 48 hrs by broth dilution method; conditions: KCTC 7913, 48 h
Summary of the method: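 Yeast maltose broth, with twofold serial dilutions spanning 0.5–512.0 μg/mL in microtiter plates. An overnight yeast culture was adjusted to 1.5 × 10⁸ cfu/mL by the 0.5 McFarland standard and added to each well. Plates were held 48 h at 30 °C. MIC was the lowest concentration without visible turbidity.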

Bacillus subtilis = test: Antimicrobial activity against Bacillus subtilis KCTC 1021 after 24 hrs by broth dilution method; conditions: KCTC 1021, 24 h; summary of the method: as §1

**Q.** For `C=C/C=C(\C)CC[C@@H]1C[C@H](O)CC(=O)O1` [IEODOMYCIN B], which MIC (Escherichia coli) is on record?
**A.** Its MIC is 32 µg/mL (≈ 152 µM).

**Q.** And the MIC (Saccharomyces cerevisiae)?
**A.** The MIC was 256 µg/mL (≈ 1220 µM).

**Q.** What about the MIC (Bacillus subtilis) of the same compound?
**A.** The MIC was 32 µg/mL (≈ 152 µM).

**Q.** For `C[C@@H](O)CCC/C=C/C=C/[C@@H](O)CC(=O)O` [IEODOMYCIN C], which MIC (Escherichia coli) is on record?
**A.** Its MIC is 32 µg/mL (≈ 140 µM).

**Q.** What about the MIC (Saccharomyces cerevisiae) of the same compound?
**A.** The MIC was 256 µg/mL (≈ 1120 µM).

**Q.** What about the MIC (Bacillus subtilis) of the same compound?
**A.** Its MIC is 32 µg/mL (≈ 140 µM).

**Q.** Which results are given for `C[C@@H](O)CCC/C=C/C=C/C(=O)O` [IEODOMYCIN D]?
**A.** MIC (Escherichia coli): 32 µg/mL (≈ 174 µM); MIC (Saccharomyces cerevisiae): 256 µg/mL (≈ 1390 µM); MIC (Bacillus subtilis): 32 µg/mL (≈ 174 µM)

**Q.** What does the source list for `C=C/C=C(\C)CC[C@@H](O)C[C@H](O)CC(=O)OC` [IEODOMYCIN A]?
**A.** MIC (Escherichia coli): 32 µg/mL (≈ 132 µM); MIC (Saccharomyces cerevisiae): 256 µg/mL (≈ 1060 µM); MIC (Bacillus subtilis): 32 µg/mL (≈ 132 µM)
